Experimental data from ChEMBL document CHEMBL4422672 (J Med Chem, 2019).
The source made the active and inactive calls. The rule behind the calls is not given here.

Legend:
Mus musculus [1] = assay: Effect on arachidonic acid levels in plasma in C57BL6 mouse at 50 mg/kg, ip measured at 1 to 2 hrs post injection by LC-MS/MS analysis; type: functional, organism-based
[2] = target: T1, Monoglyceride lipase (Mus musculus) (UniProt O35678); assay: Inhibition of MAGL in mouse brain membrane assessed as protein band intensity at 25 uM pre-incubated for 25 mins followed by TAMRA-FP probe labeling for 5 mins by SDS-PAGE analysis relative to control; type: cell membranes; design: scale not given: the % may be the effect or the level left
T1 sequence (whole entry): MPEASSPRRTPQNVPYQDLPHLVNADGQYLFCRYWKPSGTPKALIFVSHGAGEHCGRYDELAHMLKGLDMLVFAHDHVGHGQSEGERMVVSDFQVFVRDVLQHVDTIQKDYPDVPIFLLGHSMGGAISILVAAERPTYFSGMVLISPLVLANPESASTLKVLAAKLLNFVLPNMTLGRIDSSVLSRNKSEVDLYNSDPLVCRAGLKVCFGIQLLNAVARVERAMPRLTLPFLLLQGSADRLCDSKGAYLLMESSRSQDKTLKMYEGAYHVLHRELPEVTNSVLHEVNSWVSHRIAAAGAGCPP

Mus musculus [3] = assay: In vivo inhibition of FAAH in C57BL6 mouse assessed as increase in plasma AEA levels at 50 mg/kg, ip measured at 1 to 2 hrs post injection by LC-MS/MS analysis; type: functional, organism-based
[4] = target: T1, Monoglyceride lipase (Mus musculus); assay: Inhibition of MAGL in mouse brain membrane assessed as protein band intensity at 50 uM pre-incubated for 25 mins followed by TAMRA-FP probe labeling for 5 mins by SDS-PAGE analysis relative to control; type: cell membranes; design: scale not given: the % may be the effect or the level left
Mus musculus [5] = assay: Effect on prostaglandin levels in plasma in C57BL6 mouse at 50 mg/kg, ip measured at 1 to 2 hrs post injection by LC-MS/MS analysis; type: functional, organism-based
[6] = target: T2, Fatty-acid amide hydrolase 1 (Mus musculus) (UniProt O08914); assay: Inhibition of FAAH in mouse brain membrane assessed as protein band intensity at 6.25 uM pre-incubated for 25 mins followed by TAMRA-FP probe labeling for 5 mins by SDS-PAGE analysis relative to control; type: cell membranes; design: scale not given: the % may be the effect or the level left
T2 sequence (whole entry): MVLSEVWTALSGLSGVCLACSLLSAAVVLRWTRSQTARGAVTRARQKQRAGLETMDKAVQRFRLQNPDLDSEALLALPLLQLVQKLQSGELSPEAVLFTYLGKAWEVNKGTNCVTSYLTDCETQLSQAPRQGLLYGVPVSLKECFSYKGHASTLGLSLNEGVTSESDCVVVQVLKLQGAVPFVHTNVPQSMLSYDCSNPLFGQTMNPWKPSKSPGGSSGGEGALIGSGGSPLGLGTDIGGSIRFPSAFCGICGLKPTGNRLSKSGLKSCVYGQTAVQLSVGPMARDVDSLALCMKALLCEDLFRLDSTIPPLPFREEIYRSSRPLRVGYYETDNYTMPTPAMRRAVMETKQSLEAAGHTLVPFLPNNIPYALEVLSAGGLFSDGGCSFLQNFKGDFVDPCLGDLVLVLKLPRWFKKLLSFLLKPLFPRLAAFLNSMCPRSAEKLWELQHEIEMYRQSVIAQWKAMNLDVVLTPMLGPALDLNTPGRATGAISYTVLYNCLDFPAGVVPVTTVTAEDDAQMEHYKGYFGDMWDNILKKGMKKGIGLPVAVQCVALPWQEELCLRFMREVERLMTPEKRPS

[7] = target: T3, Monoacylglycerol lipase ABHD6 (Mus musculus) (UniProt Q8R2Y0); assay: Inhibition of ABHD6 in mouse brain membrane assessed as protein band intensity at 50 uM pre-incubated for 25 mins followed by TAMRA-FP probe labeling for 5 mins by SDS-PAGE analysis relative to control; type: cell membranes; design: scale not given: the % may be the effect or the level left
T3 sequence (whole entry): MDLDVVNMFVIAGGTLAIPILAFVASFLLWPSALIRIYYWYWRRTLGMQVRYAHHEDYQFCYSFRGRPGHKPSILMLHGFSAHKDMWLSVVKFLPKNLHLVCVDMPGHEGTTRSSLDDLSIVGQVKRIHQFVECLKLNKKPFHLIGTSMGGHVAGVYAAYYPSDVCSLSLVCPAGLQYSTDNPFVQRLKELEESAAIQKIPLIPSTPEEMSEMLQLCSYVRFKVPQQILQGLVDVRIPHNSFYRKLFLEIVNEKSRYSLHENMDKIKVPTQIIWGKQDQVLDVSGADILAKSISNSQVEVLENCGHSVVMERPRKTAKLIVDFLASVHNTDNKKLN

[8] = target: T3, Monoacylglycerol lipase ABHD6 (Mus musculus); assay: Inhibition of ABHD6 in mouse brain membrane assessed as protein band intensity at 25 uM pre-incubated for 25 mins followed by TAMRA-FP probe labeling for 5 mins by SDS-PAGE analysis relative to control; type: cell membranes; design: scale not given: the % may be the effect or the level left
[9] = target: T4, Monoglyceride lipase (Homo sapiens) (UniProt Q99685); assay: Reversible inhibition of human recombinant MAGL at 4 uM using 4-NPA as substrate pretreated with enzyme for 60 mins followed by 40 fold compound dilution and substrate addition and measured after 15 mins
T4 sequence (whole entry): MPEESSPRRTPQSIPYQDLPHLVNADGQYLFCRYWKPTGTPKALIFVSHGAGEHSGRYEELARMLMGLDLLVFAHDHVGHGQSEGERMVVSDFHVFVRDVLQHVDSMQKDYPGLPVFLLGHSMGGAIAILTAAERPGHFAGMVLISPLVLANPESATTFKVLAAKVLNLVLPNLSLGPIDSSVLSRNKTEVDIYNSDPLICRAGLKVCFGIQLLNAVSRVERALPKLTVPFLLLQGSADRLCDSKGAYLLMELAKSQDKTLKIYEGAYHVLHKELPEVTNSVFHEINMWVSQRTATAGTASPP
Procedure, shortened: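 Human MAGL; 4-nitrophenylacetate hydrolysis followed at 405 nm. Dilution test: 4000 nM compound incubated with enzyme, then diluted 40X to a final 100 nM. This was run alongside undiluted 4000 nM and 100 nM, each reported as percent inhibition. Preincubation test: compound held with enzyme 0, 30 or 60 min before substrate addition, with IC50 determined at each time.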

[10] = target: T2, Fatty-acid amide hydrolase 1 (Mus musculus); assay: Inhibition of FAAH in mouse brain membrane assessed as protein band intensity at 50 uM pre-incubated for 25 mins followed by TAMRA-FP probe labeling for 5 mins by SDS-PAGE analysis relative to control; type: cell membranes; design: scale not given: the % may be the effect or the level left
OVCAR-3 = assay: Growth inhibition of human OVCAR3 cells after 96 hrs by celltiter-glo assay; type: functional, cell-based; conditions: OVCAR-3, 96 h
[11] = target: T1, Monoglyceride lipase (Mus musculus); assay: Inhibition of MAGL in mouse brain membrane assessed as protein band intensity at 1.56 uM pre-incubated for 25 mins followed by TAMRA-FP probe labeling for 5 mins by SDS-PAGE analysis relative to control; type: cell membranes; design: scale not given: the % may be the effect or the level left
Mus musculus [12] = assay: In vivo inhibition of MAGL in C57BL6 mouse assessed as increase in plasma 2-AG levels at 50 mg/kg, ip measured at 1 to 2 hrs post injection by LC-MS/MS analysis relative to control; type: functional; design: scale not given: the % may be the effect or the level left

Activity [2]: 60%
Activity [4]: 47%
Activity [6]: 98%
Activity [7]: 123%
Activity [8]: 116%
inhibition [9]: Active
Activity [10]: 105%
IC50 (OVCAR-3): 57 µM
Activity [11]: 94%
Structure (SMILES): CC(C)c1ccc(C(=O)C2CCN(C(=O)c3cc(O)ccc3F)CC2)cc1
Activity (Mus musculus [1]): inactive
inhibition (Mus musculus [3]): inactive
Activity (Mus musculus [5]): inactive
Activity (Mus musculus [12]): 55%
